From ChEMBL document CHEMBL1124483 (J Med Chem, 1989)

Experiment: Lethal dose of the compound, when administered intraperitoneally in mice
Format: toxicity, organism-based
Details: mouse, in vivo, ip
Procedure, shortened: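 Male Swiss Webster mice (15–20 g), five per dose level, at least four dose levels, given ip injection (0.10 mL/10 g) in normal saline or saline/phosphate-buffered saline, with EtOH up to 2.5% final for some; solvent-only control group.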

**Q.** With `CC(C)(C)[C@H]1CC[C@@H](O)[C@H](N2CCC(c3ccccc3)CC2)C1` as the compound, how does the LD50 read?
**A.** 5.7 µmol/kg

**Q.** Which LD50 does the source give for `OC1CCCC1N1CCC(c2ccccc2)CC1` (stereo not given) here?
**A.** > 200 µmol/kg

**Q.** For `CC(=O)Nc1cccc2c1CC(N1CCC(c3ccccc3)CC1)C(O)C2` (stereo not given), which LD50 is on record?
**A.** 1.7 µmol/kg

**Q.** Which LD50 does the source give for `OC1CCCCC1N1CCC(Cc2ccccc2)CC1` (stereo not given) here?
**A.** > 180 µmol/kg

**Q.** With `OC1Cc2ccccc2CC1N1CCC(c2ccccc2)CC1` (stereo not given) as the compound, how does the LD50 read?
**A.** 1.2 µmol/kg

**Q.** Which LD50 does the source give for `CC1(O)CCCC[C@H]1N1CCC(c2ccccc2)CC1` (stereo not given in full) here?
**A.** > 180 µmol/kg

**Q.** Which LD50 does the source give for `OC1CCCCC1N1CC=C(c2ccc(Cl)cc2)CC1` (stereo not given) here?
**A.** > 340 µmol/kg

**Q.** For `O[C@H]1CCCC[C@@H]1N1CCC(c2ccccc2)CC1`, which LD50 is on record?
**A.** > 190 µmol/kg

**Q.** Which LD50 does the source give for `CO[C@H]1CCC[C@@H](N2CCC(c3ccccc3)CC2)[C@@H]1O` here?
**A.** 240 µmol/kg

**Q.** For `C[N+]1(C2CCCCC2O)CCC(c2ccccc2)CC1` (stereo not given), which LD50 is on record?
**A.** > 180 µmol/kg

**Q.** For `CCC(O)CN1CCC(c2ccccc2)CC1` (stereo not given), which LD50 is on record?
**A.** 300 µmol/kg

**Q.** Which LD50 does the source give for `OC1CC2CCCCC2CC1N1CCC(c2ccccc2)CC1` (racemic) here?
**A.** 2 µmol/kg

**Q.** With `OC1CCCCC1N1CCC(c2ccccc2)CC1` (racemic) as the compound, how does the LD50 read?
**A.** 16 µmol/kg

**Q.** Which LD50 does the source give for `COc1ccccc1N1CCN(C2CC3CCCCC3CC2O)CC1` (racemic; 68) here?
**A.** 12 µmol/kg

**Q.** Which LD50 does the source give for `O[C@@H]1CCCC[C@H]1N1CCC(c2ccccc2)CC1` [VESAMICOL] here?
**A.** 12 µmol/kg
